Values after ≈ are worked out from the molar mass of the structure shown. Like-named read-outs stand apart in the source and are kept apart here.

Data set [1] concerns the target human cannabinoid CB2 receptors (Homo sapiens, UniProt P34972). In words: [35S]GTPγS binding assay on hCB2-CHO cell membranes. Type of data set: biochemical. The note with it: for Functional effect on [35S]GTPγS binding: hCB2-CHO cell membranes.
A short description of data set [2]: Experimental logP determined by HPLC. Type of data set: physicochemical. The note with it: RP-18 column; for chromatographic logP: reversed-phase HPLC; for logP Exp: HPLC, MeOH/H2O, extrapolated to zero organic solvent.
Data set [3] deals with formalin-induced nocifensive behaviour. Description: Formalin test of acute peripheral and inflammatory pain. Type of data set: in vivo. The following applies: mice; for Effect on 2nd phase of formalin-induced nocifensive behaviour: 3 mg/kg ip, 15 min before formalin; for Effect of AM630 pre-treatment on the antinociceptive effect of the compound: compound 3 mg/kg ip + AM630 1 mg/kg ip 5 min before. The method in brief: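 Mice (n = 8–10 per group, randomly assigned) received test compound ip (1 or 3 mg/kg) or vehicle 15 min before formalin (1.25% in saline, 30 μl, dorsal hind paw). Where used, AM630 (1 mg/kg ip) was given 5 min before compound. A blinded observer timed lifting, favouring, licking, shaking and flinching in 5-min bins over 0–10 min (early phase) and 20–60 min (late phase). Analysis was one-way ANOVA with Tukey-Kramer.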

For the next data set, the system named is human liver microsomes. Description: CYP-dependent in vitro metabolism in human liver microsomes. Type of data set: in vitro ADME. For orientation: Liver microsomes are a subcellular fraction often used to study metabolism.
In data set [4] the target is human cannabinoid type 1 receptor (Homo sapiens, UniProt P21554). Description: CB1 receptor competitive binding assay with [3H]CP-55,940.
Data set [5] deals with human cannabinoid type 2 receptor (Homo sapiens, UniProt P34972). In words: CB2 receptor competitive binding assay with [3H]CP-55,940. The following applies: for S.I. (selectivity index for CB2, Ki(CB1)/Ki(CB2)): Ki(CB1)/Ki(CB2) ratio.
Another data set deals with CB2 receptor (Homo sapiens, UniProt P34972). In words: On-line screening on immobilized CB1/CB2-OT column. Format: binding. The following applies: 0.25 nM [3H]-Win-55,1212 marker, 10 nM compound.
Another data set can be described thus: Kinetic solubility. Type of data set: physicochemical. The note with it: water with 5% DMSO, 18 h incubation.
Setting [6] is: read-out: CB2 Ki, mean ± SD, at least three experiments in duplicate.
Setting [7] is: read-out: CB1 Ki, mean ± SD, at least three experiments in duplicate.
Where [8] appears, read: mean ± SD, at least three experiments in duplicate.

On to `CCCCCCC(C)(C)c1ccc([C@@H]2C[C@H](O)CC[C@H]2CCCO)c(O)c1` [CP55940, (−)-cis-3-[2-hydroxy-4-(1,1-dimethylheptyl)phenyl]-trans-4-(3-hydroxypropyl)cyclohexanol, reference compound], for which the Emax in data set [1] came to 84.7%.

Molecule `CCCCCn1cc(-c2cn(C34CC5CC(CC(C5)C3)C4)nn2)c(=O)c2cc(-c3ccco3)ccc21` [Compound 11, 1-(Adamantan-1-yl)-4-[6-(furan-2-yl)-1,4-dihydro-4-oxo-1-pentylquinolin-3-yl]-1H-1,2,3-triazole] yielded a chromatographic logP in data set [2] of 5.18. For the same molecule, in data set [3], the “Effect on 2nd phase of formalin-induced nocifensive behaviour” value is “significant reduction” and the “Effect of AM630 pre-treatment on the antinociceptive effect of the compound” value is “completely abolished”. Besides, in data set [1], the Emax was -52% and the “Functional effect on [35S]GTPγS binding” value is reported as “inverse agonist effects”. Moreover, the “Vmax (formation rate)” value in the data set with human liver microsomes (0.5 mg microsomal protein, 60 min incubation) is listed as 0.16±0.01 nmol x min^−1 × mg^1 protein. Also, the “CYP isoforms involved in metabolism (inhibition study)” value with human liver microsomes (human liver microsomes) was “CYP3A4 is the major isoform involved, while CYP1A and CYP2A are only partially implicated”. Also, the Metabolite identified entry in the data set with human liver microsomes (human liver microsomes, HPLC-MS) is recorded as “side chain hydroxylated derivative 32 as its only metabolite”. In data set [4], this molecule had a Ki greater than 10000 nM.

In the case of `CCCCCn1cc(-c2nc(C34CC5CC(CC(C5)C3)C4)no2)c(=O)c2cc(-c3ccc(OC(C)C)cc3)ccc21` [Compound 7, 3-(Adamantan-1-yl)-5-[6-(4-(2-propyloxy)phenyl]-1,4-dihydro-4-oxo-1-pentylquinolin-3-yl]-1,2,4-oxadiadole], the “logP Exp” value in data set [2] is given as 7.71. The Ki in data set [5] (setting [6]) and in data set [4] (setting [7]) was greater than 10000 nM throughout. Also, the “Displacement of marker ligand from OT column” value at CB2 receptor is given as “very little displacement”.

Take `CCCCCn1cc(-c2nc(C34CC5CC(CC(C5)C3)C4)no2)c(=O)c2cc(-c3ccco3)ccc21` [Compound 13, 3-(Adamantan-1-yl)-5-[6-(furan-2-yl)-1,4-dihydro-4-oxo-1-pentylquinolin-3-yl]-1H-1,2,4-oxadiadole]: the “logP Exp” value in data set [2] was 6.38. The molecule further gave a Solubility in the data set “Kinetic solubility” of 7 µg/mL (≈ 14.5 µM). For the same molecule, the “S.I. (selectivity index for CB2, Ki(CB1)/Ki(CB2))” value in data set [5] was found to be 82. Besides, the Ki in data set [5] (setting [6]) was found to be 0.4 ± 0.1 nM; in data set [4] (setting [7]) it was 33 ± 0.6 nM.

In the case of `CCCCCn1cc(-c2nnc(C34CC5CC(CC(C5)C3)C4)o2)c(=O)c2cc(Br)ccc21` [Compound 9, 2-(Adamantan-1-yl)-5-(6-bromo-1,4-dihydro-4-oxo-1-pentylquinolin-3-yl)-1,3,4-oxadiadole], the “logP Exp” value in data set [2] is listed as 5.15. Moreover, the “S.I. (selectivity index for CB2, Ki(CB1)/Ki(CB2))” value in data set [5] is listed as greater than 40. For the same molecule, the Ki was 250 ± 8.6 nM in data set [5] (setting [6]) and greater than 10000 nM in data set [4] (setting [7]).

Consider `CCCCCn1cc(-c2nnc(C34CC5CC(CC(C5)C3)C4)o2)c(=O)c2cc(-c3ccco3)ccc21` [Compound 12, 2-(Adamantan-1-yl)-5-[6-(furan-2-yl)-1,4-dihydro-4-oxo-1-pentylquinolin-3-yl]-1H-1,3,4-oxadiadole], for which the “logP Exp” value in data set [2] is 5.26. Further, the “Effect on 2nd phase of formalin-induced nocifensive behaviour” value in data set [3] is “significant reduction”. Also, the “Effect of AM630 pre-treatment on the antinociceptive effect of the compound” value in data set [3] is “did not induce any change”. In data set [1] ([35S]GTPγS binding, 95% confidence limits in brackets), this molecule yielded an EC50 of 57.6 nM. In data set [1], the “Functional effect on [35S]GTPγS binding” value is “inverse agonist effects”. Moreover, the Emax in data set [1] (percentage change in [35S]GTPγS binding, 95% confidence limits in brackets) was −46.6% (−52.5 and −40.6%). The molecule further returned a Solubility in the data set “Kinetic solubility” of 128 µg/mL (≈ 265 µM). Further, the “S.I. (selectivity index for CB2, Ki(CB1)/Ki(CB2))” value in data set [5] was greater than 1543. Further, the Ki in data set [5] (setting [6]) is 6.5 ± 2.2 nM; in data set [4] (setting [7]), greater than 10000 nM.

For `CCCCCn1cc(-c2nc(C34CC5CC(CC(C5)C3)C4)no2)c(=O)c2cc(Br)ccc21` [Compound 10, 3-(Adamantan-1-yl)-5-(6-bromo-1,4-dihydro-4-oxo-1-pentylquinolin-3-yl)-1,2,4-oxadiadole], in data set [2], the “logP Exp” value is 5.77. Also, in data set [5], the “S.I. (selectivity index for CB2, Ki(CB1)/Ki(CB2))” value turned out to be 76. Moreover, the values for the Ki in data set [5] (setting [6]) and in data set [4] (setting [7]) were 2.7 ± 0.8 nM and 208 ± 5.5 nM, respectively.

For `O=c1c(-c2cn(C34CC5CC(CC(C5)C3)C4)nn2)c[nH]c2ccc(-c3ccco3)cc12` [Compound 29, 3-(1-Adamantyl-1H-1,2,3-triazol-4-yl)-6-(furan-2-yl)quinolin-4(1H)-one], the “CB2 Ki” value in data set [5] (setting [8]) is “no affinity”. Further, the Ki in data set [5] (setting [6]) and in data set [4] (setting [7]) was greater than 10000 nM throughout. Moreover, in data set [4] (setting [8]), the “CB1 Ki” value is listed as “no affinity”.

Regarding `CCCCCn1cc(-c2cn(C34CC5CC(CC(C5)C3)C4)nn2)c(=O)c2cc(-c3ccc(OC(C)C)cc3)ccc21` [Compound 5, 1-(Adamantan-1-yl)-4-[6-(4-(2-propyloxy)phenyl]-1,4-dihydro-4-oxo-1-pentylquinolin-3-yl]-1H-1,2,3-triazole], the chromatographic logP in data set [2] was 7.78. In addition, in data set [5], the affinity, expressed as Ki, was 1680 ± 24.5 nM and the “S.I. (selectivity index for CB2, Ki(CB1)/Ki(CB2))” value is on record as greater than 6. Further, in data set [4], the Ki is greater than 10000 nM.

On to `CCCCCn1c(=O)c(-c2cn(C34CC5CC(CC(C5)C3)C4)nn2)cc2ccccc21` [Compound 15, 1-(Adamantan-1-yl)-4-(1-pentylquinolin-2(1H)-one)-1H-1,2,3-triazole], for which the “S.I. (selectivity index for CB2, Ki(CB1)/Ki(CB2))” value in data set [5] was found to be 29. The Ki came out at 11.1 ± 3.6 nM in data set [5] (setting [6]) and 321.9 ± 2.1 nM in data set [4] (setting [7]).

Consider `CC(O)CCCn1cc(-c2cn(C34CC5CC(CC(C5)C3)C4)nn2)c(=O)c2cc(-c3ccco3)ccc21` (stereo not shown) [Compound 32, 3-(1-Adamantyl-1H-1,2,3-triazol-4-yl)-6-(furan-2-yl)-1-(4-hydroxypentyl)quinolin-4(1H)-one], for which the “S.I. (selectivity index for CB2, Ki(CB1)/Ki(CB2))” value in data set [5] was greater than 52. The “Loss of potency versus parent compound 11” value in data set [5] (racemic form) was 150 fold. In addition, the Ki in data set [5] (setting [6]) is 190 ± 10 nM; in data set [4] (setting [7]) it was greater than 10000 nM.

In the case of `CCCCCn1cc(-c2cn(C34CC5CC(CC(C5)C3)C4)nn2)c(=O)c2cc(Br)ccc21` [Compound 8, 1-(Adamantan-1-yl)-4-(6-bromo-1,4-dihydro-4-oxo-1-pentylquinolin-3-yl)-1H-1,2,3-triazole], in data set [2], the chromatographic logP stood at 5.83. Moreover, the Ki is 32.2 ± 1.2 nM in data set [5] and greater than 10000 nM in data set [4].

For the molecule `CCCCCOc1nc2ccccc2cc1-c1cn(C23CC4CC(CC(C4)C2)C3)nn1` [Compound 16, 1-(Adamantan-1-yl)-4-[2-(pentyloxy)quinoline]-1H-1,2,3-triazole], the “S.I. (selectivity index for CB2, Ki(CB1)/Ki(CB2))” value in data set [5] is 271. In addition, the Ki was determined as 12.6 ± 4.3 nM in data set [5] (setting [6]) and 3415 ± 9.8 nM in data set [4] (read-out: CB1 Ki).

The Emax is the greatest response seen or fitted, relative to the assay's reference. As a reminder, the chromatographic logP is a lipophilicity value derived from retention on a column. As a reminder, the Ki is the dissociation constant of the complex between target and ligand, obtained from inhibition or displacement. The term Solubility denotes the concentration that dissolves in the medium under given conditions. A word on the EC50: it is the concentration at which the effect is half-maximal. Read a low EC50 as an effect from little substance.

The values above are taken from publication PMC3516921 (ChemMedChem, 2012).
